According to ChEMBL document CHEMBL1126990, “Design and synthesis of 18F-labeled neurotoxic analogs of MPTP” (J Med Chem, 1993):

Legend:
Assay type in all cases: ADME
[1] = Ratio between Vmax and Km
How it was run: (§1)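 Rat liver MAO (crude P2 mitochondrial fraction from adult male Wistar rats, in pH 7.4 phosphate buffer) incubated with substrate at 30 μM to 5 mM; colorimetric detection of H2O2 formed. Blanks contained 0.1 mM pargyline. Vmax and Km from linear regression of Lineweaver-Burk plots; means ± SE of n separate experiments; ANOVA with post-hoc Scheffe test.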

Rattus norvegicus [2] = organism: Rattus norvegicus; assay: Maximal rate (Vmax) for oxidation by rat liver MAO; how it was run: as §1
MAO = assay: Michaelis-Menten constant (Km) for oxidation by rat liver MAO; how it was run: as §1
Rattus norvegicus [3] = organism: Rattus norvegicus; assay: Maximal rate (Vmax) for oxidation by rat liver MAO (results are means of number of separate experiments, n=5); how it was run: as §1
[4] = separate experiments, n=5); how it was run: as §1

SMILES | Ratio [1] | Vmax (Rattus norvegicus [2]) | Km (MAO) [µM] | Vmax (Rattus norvegicus [3]) | Km [4] [µM]
CN1CC=C(c2ccccc2CO)CC1 | 0.74 | 273 nM hr-1 (mg of protein)-1 | 370 | – | –
CN1CC=C(c2ccccc2CCl)CC1 | 1.24 | – | – | 231 nM hr-1 (mg of protein)-1 | 186
